Data set [1] concerns Lolium multiflorum. Kind of data set: Plant growth regulatory activity in Lolium multiflorum (Italian ryegrass) assessed as inhibition of root growth at 1x10'-3 M at 20 degC measured after 5 days. Format: functional. As to conditions: 120 h, read-out: GI. The gist of the method:
(§1)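 Paper was pre-wetted with 500 μL acetone solution (6.0 × 10^-3 to 6.0 × 10^-8 M) and dried, then 3 mL water added to a final 1.0 × 10^-3 to 1.0 × 10^-8 M. Sealed dishes kept dark at 20 °C. Root and shoot lengths read against a negative control. Mean ± SEM; three experiments below 10^-3 M. One-way ANOVA with Tukey post-test.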

Data set [2] concerns Lactuca sativa. Kind of data set: Plant growth regulatory activity in lettuce Lactuca sativa (lettuce) assessed as inhibition of root growth at 1 mM at 20 degC measured after 3 days. The data set is classed as functional. As to conditions: 72 h, read-out: GI. The gist of the method:
(§2)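 Paper was treated with acetone solution and dried, then 3 mL water added to a final 1 × 10^-3 M. Sealed dishes kept dark at 20 °C. Root and shoot lengths expressed as growth relative to the negative control. Mean ± SEM. One-way ANOVA with Tukey post-test.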

Data set [3] deals with Lolium multiflorum. The data set can be described thus: Plant growth regulatory activity in Lolium multiflorum (Italian ryegrass ) assessed as inhibition of shoot length at 1x10'-3 M at 20 degC measured after 5 days. Format: functional. Particulars: 120 h, read-out: GI. The essentials: as §1
The subject of data set [4] is Lactuca sativa. Kind of data set: Plant growth regulatory activity in lettuce Lactuca sativa (lettuce) assessed as inhibition of shoot length at 1 mM at 20 degC measured after 3 days. The data set is classed as functional. As to conditions: 72 h, read-out: GI. The gist of the method:
as §2

Data set [5] deals with Lolium multiflorum. The data set can be described thus: Inhibition of germination in Lolium multiflorum (Italian ryegrass) seed assessed as growth rate of germinated grass root. The data set is classed as functional.
The subject of data set [6] is Lolium multiflorum. Kind of data set: Plant growth regulatory activity in Lolium multiflorum (Italian ryegrass) assessed as stimulation of root growth up to 10'--4 to 10^-7 M at 20 degC measured after 5 days. Format: functional. The essentials: as §1
Data set [7] concerns Lolium multiflorum. Kind of data set: Inhibition of seed germination in Lolium multiflorum (Italian ryegrass) seed assessed as seed germination rate (reference value: 90.3 +/- 1.40%). Format: functional.
For data set [8], the system named is Lolium multiflorum. The data set can be described thus: Toxicity in italian ryegrass Lolium multiflorum (Italian ryegrass) assessed as adverse effect up to 10^-7 M. Particulars: in vivo. The data set is classed as organism-based.
Data set [9] relates to Lolium multiflorum. Kind of data set: Plant growth regulatory activity in Lolium multiflorum (Italian ryegrass) assessed as inhibition of shoot length at 1 mM at 20 degC measured after 5 days. The data set is classed as functional. As to conditions: 120 h, read-out: GI. The gist of the method: as §1

For `COc1cc(C[C@@H]2CO[C@H](c3ccc(O)c(OC)c3)[C@@H]2CO)ccc1O`, the inhibition of growth at 1000 µM is -30% in data set [1], -20.7% in data set [2], less than 23% in data set [3] and -1.6% in data set [4].

Regarding `COc1cc(C[C@H]2CO[C@H](c3ccc(O)c(OC)c3)[C@@H]2CO)ccc1O`, the inhibition of growth at 1000 µM in [1] is -48.2%; in data set [2] it was -20.7%; in data set [4], -1.6%. Besides, the results for the “inhibition (INH)” value in data set [5] and in [7] were -35.4% and 72.5%, respectively. In data set [6], the Activity is listed as 20%.

As to `COc1cc(C[C@@H]2CO[C@@H](c3ccc(O)c(OC)c3)[C@H]2CO)ccc1O`, in [4], the inhibition of growth at 1000 µM was -32.3%.

As for `COc1cc(C[C@H]2CO[C@@H](c3ccc(O)c(OC)c3)[C@@H]2CO)ccc1O`, the inhibition of growth at 1000 µM is -20.7% in data set [2] and -1.6% in data set [4]. Further, in data set [8], the Activity entry is on record as “Non-toxic”.

`COc1cc(C[C@@H]2CO[C@H](c3ccc(O)c(OC)c3)[C@H]2CO)ccc1O`: the inhibition of growth at 1000 µM in data set [2] is -20.7%; in [4], -1.6%. In addition, the Activity entry in data set [8] is given as “Non-toxic”.

In the case of `COc1cc(C[C@H]2CO[C@@H](c3ccc(O)c(OC)c3)[C@H]2CO)ccc1O`, the inhibition of growth at 1000 µM was -30% in [1], -20.7% in data set [2], less than 23% in data set [3] and -1.6% in data set [4].

In the case of `COc1cc(C[C@@H]2CO[C@@H](c3ccc(O)c(OC)c3)[C@@H]2CO)ccc1O` [(-)-Lariciresinol], the inhibition of growth at 1000 µM in [1] is -44.3%; in [2], -8.2%; in data set [9], -17.1%; in data set [4], -13.3%. Moreover, the results for the “inhibition (INH)” value in data set [5] and in data set [7] were -57.2% and 80%, respectively.

Turning to `COc1cc(C[C@H]2CO[C@H](c3ccc(O)c(OC)c3)[C@H]2CO)ccc1O` [LARICIRESINOL], the inhibition of growth at 1000 µM in [1] was -29.3%; in data set [2], -14.4%; in [4], -22%. Besides, the “inhibition (INH)” value in [5] is -40.7%; in [7], 72.5%.

The record behind these values is ChEMBL document CHEMBL3045252, “Stereoselective syntheses of all stereoisomers of lariciresinol and their plant growth inhibitory activities” (J Agric Food Chem, 2011).
